Data on 95 molecules can be found in PubChem BioAssay AID651787 (The Scripps Research Institute Molecular Screening Center, 2012).

SMILES strings stand for the structures. Screen size: about 2,400 compounds; about 1,200 (50%) were called active.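 How the source made its calls: active means activation above the run cutoff, the mean activation over all tested wells plus 3 SD (cut at about 12% in these data); inactive means the rest.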 The set was probably picked from earlier hits. A selection follows.

This assay is described as follows: nonselective calcium mobilization agonists, CHO-Ga16 cells, counter-screen for hTAAR1 agonist project, cell-based, fluorescence, CHO-Ga16 parental line (AID 651787). The note with it: Fluo-8 calcium fluorescence, at 3 µM, hits give high values, normalized to maximal ATP response, DMSO zero. The method in brief:
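System – parental CHO cells stably overexpressing Gα16, lacking hTAAR1 · Quantity – 750 cells per well · Doses – one dose of 3 µM (nominal) · Incubation – 17-24 h seeding, dye 75 min 37 °C, 30 min RT · Measured by – Fluo-8 calcium-dye fluorescence · Read-out basis – percent activation from max/basal fluorescence ratio · Benchmarks – DMSO (0%) and EC100 ATP (100%)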
For orientation: Calcium assays in cells follow changes in intracellular calcium, usually with a dye or a luminescent sensor.
With `CCc1ccc(-c2nn(-c3ccccc3)cc2CSC(=N)N)cc1`, the activation was 26.4% (active).
For `Cc1ccc(NC(=O)CCN2CCc3ccccc3C2)cc1`, the activation was 10.8% (inactive).
Next, `COC(=O)c1[nH]c2cccc(C)c2c1NC(=O)CN1CCCc2ccccc21`: 11.5% (inactive).
Under `Cc1cccc(NC(=O)C(C)N2C(=O)C3C4CC(C(Br)C4Br)C3C2=O)c1` (stereo not given) stands 25.2% (active); under `CCCCOc1ccc(CSC(=N)N)cc1[N+](=O)[O-]`, 22.3% (active).
As for `COc1ccc2cc(-c3[nH]ncc3CNCCn3nc(C)cc3C)ccc2c1`, the activation was 0.78% (inactive).
Next, `NC(=O)C1=C[C@H](c2csc3ccccc23)C[C@H](OCc2ccc(CO)cc2)O1`: 33.4% (active).
Take `O=c1cnnc(Nc2ccccc2)[nH]1`: the activation was 4.92% (inactive).
For the molecule `CCc1ccccc1S(=O)(=O)Cc1ccc(C(=O)NCCc2ccccc2)o1`, the activation was 5.88% (inactive).
Regarding `O=C(Nc1cccc(NC(=O)c2ccc(Br)cc2)c1)c1ccccc1`, the activation is 5.7% (inactive).
Regarding `CCOc1ccc(Br)cc1CSC(=N)N`, the activation was 9.07% (inactive).
Next, `Fc1ccc(NC(=S)N2CCc3[nH]c4ccccc4c3C2)cc1`: 11.5% (active); `CCCc1cc(C(=O)Nc2ccc(C(=O)OC)cc2)cs1`: 4.88% (inactive); `Nc1nnn(CC(=O)N/N=C/c2ccccc2)n1`: -0.59% (inactive).
Next, `COc1cc(OC)cc(C(=O)N[C@H](C(=O)OCC(=O)NC(C)c2ccccc2)C(C)C)c1` (stereo not given in full): 24.2% (active); `NC(c1ccccc1)c1csc(NC(=O)Nc2cccc(C(F)(F)F)c2)n1` (stereo not given): 37% (active).
For the molecule `CC(NC(=O)c1cc(-c2ccccc2)on1)c1ccccc1` (stereo not given), the activation is 37.5% (active).
On to `CCCCCc1c(-c2ccc(OC)c(OC)c2)ncn1CCc1ccccc1OC`, for which the activation was 17.4% (active).
Under `CCN(CC)c1ccc2oc(=O)c(C)nc2c1` stands 43.7% (active); under `c1ccc(C2CNCc3c2ccc2ccccc32)cc1` (stereo not given), 25.6% (active).
Next, `O=C(CNC(=O)c1ccccc1F)OCC(=O)c1c[nH]c2ccccc12`: 2.13% (inactive); `CC(=O)Nc1ccccc1Sc1ccc2c3c(cccc13)C(=O)N(c1ccc(C)cc1)C2=O`: 0.61% (inactive).
Next, `CCCOc1ccc(-c2c(C(=O)N/N=C/c3ccco3)nnn2-c2nonc2N)cc1`: 39.5% (active); `CN(C(=O)CN(CCO)CC(=O)N(C)C(C)(C)Cc1ccccc1)C(C)(C)Cc1ccccc1`: 84.7% (active); `S=C(NCCCc1cnc[nH]1)NCCCN(Cc1ccc(Cl)c(Cl)c1)c1ccc(Br)cn1`: 26.5% (active).
Consider `COc1ccc(Cl)cc1C(=O)NNC(=S)NC(=O)/C=C/c1ccco1`, for which the activation was 83.3% (active).
In the case of `O=C(Nc1ccc(F)cc1)Nc1nnc([C@H]2C[C@H](O)[C@@H](CO)O2)s1`, the activation was 4.42% (inactive).
Next, `Cc1ccccc1-c1nc(CS(=O)(=O)CC(=O)N2CCc3ccccc3C2)c(C)o1`: 5.05% (inactive); `O=C1CCCC(O)=C1C=NCCc1ccccc1`: 5.18% (inactive); `CC(C)(C)CC(=O)Nc1nc(C(N)Cc2ccc(C(F)(F)F)cc2)cs1` (stereo not given): 79.7% (active).
Take `O=C(NCCc1ccccc1)Oc1ccc(Cl)cc1`: the activation was 1.7% (inactive).
Next, `CCCSc1nc2c(c(=O)n(C)c(=O)n2C)n1Cc1ccc(C)cc1`: 34.2% (active).
Regarding `NC[C@H](Cc1ccccc1)NCCc1cc(C(F)(F)F)cc(C(F)(F)F)c1`, the activation was 21.6% (active).
Under `Nc1cc(OC(=O)c2ccccc2Br)nn1S(=O)(=O)c1ccccc1` stands 39.3% (active); under `Cc1cc(=O)oc2c(C)c(OCC(=O)NCCN3CCOCC3)ccc12`, 4.41% (inactive); under `CCOC(=O)Cc1csc(NC(=O)Nc2ccccc2)n1`, 10.9% (inactive).
Under `CCCCc1c(-c2ccc(Br)cc2)ncn1CCc1ccccc1OC` stands 13.2% (active); under `COc1ccc(C(N)c2csc(NC(=O)Nc3cccc(C(F)(F)F)c3)n2)cc1` (stereo not given), 22.4% (active); under `Nc1c(NCCc2ccccc2)c2ccccc2oc1=O`, 6.54% (inactive).
Under `Nc1c(C(=O)c2cccs2)sc2nsc(SCCN3CCCCC3)c12` stands 72.3% (active); under `O=C(COC(=O)Cc1ccccc1F)NCCc1ccccc1`, 0.47% (inactive); under `CCC(C(=O)Nc1ccc(C(C)C)cc1)c1ccccc1` (stereo not given), 75.1% (active).
`Cc1onc(-c2ccccc2)c1C(=O)NNC(=S)NC(=O)c1ccc(F)cc1`: the activation was 105% (active).
Regarding `Cc1c(CNCCc2ccccc2)c(C(=O)O)c(C)n1-c1ccccc1`, the activation is 1.76% (inactive).
Under `Cc1ccc(Cl)cc1N1CCN(C(=O)c2cccc3c(=O)c(C)c(-c4ccccc4)oc23)CC1` stands 78.9% (active); under `CC(Oc1ccc2ccccc2c1)C(=O)NNC(=S)NC(=O)c1ccco1` (stereo not given), 75.1% (active); under `COc1cccc(N(CC(=O)N2CCc3ccccc3C2)S(C)(=O)=O)c1`, 1.72% (inactive).
Next, `CCCCCc1c(Cc2ccccc2)ncn1CCc1ccccc1OC`: 17% (active); `CN(C)c1ccc(/C=C2\NC(=S)N(Cc3ccccc3)C2=O)cc1`: 67.4% (active).
Consider `CCCCCc1c(-c2cccc(Br)c2)ncn1CCc1ccccc1OC`, for which the activation was 10.8% (inactive).
Regarding `Oc1ccc2ccc3cccc[n+]3c2c1`, the activation was 126% (active).
Next, `CCCc1ccc(OCC(=O)NNC(=S)NC(=O)c2ccco2)cc1`: 64.1% (active); `c1ccc2c(c1)C(=NC1CCCCC1)NC2=NC1CCCCC1`: 59.9% (active).
As for `O=C(O)C1CC=CCC1C(=O)NCCc1ccccc1` (stereo not given), the activation was 0.16% (inactive).
On to `C#CCOc1ccc(/C=C2/C(=O)NN(c3ccccc3)C2=O)cc1OC`, for which the activation is 45.9% (active).
Regarding `O=C(N[C@H](C(=O)N1CCC[C@H]1C(=O)NCCc1ccccc1Cl)c1ccccc1)c1ccccc1`, the activation was 1.78% (inactive).
`O=[N+]([O-])c1cc(S(=O)(=O)NCCc2ccccn2)ccc1Cl`: the activation was 2.99% (inactive).
Next, `O=C(O)C1C2C=CC(O2)C1C(=O)NCCc1cccc(Cl)c1` (stereo not given): 2.07% (inactive).
As for `O=C(CCCN=C1NS(=O)(=O)c2ccccc21)OCC(=O)c1ccc(F)c(F)c1`, the activation was 51.3% (active).
Under `COc1ccc(CC(N)c2csc(NC(=O)Cc3ccccc3)n2)cc1` (stereo not given) stands 15.8% (active); under `Nc1nonc1-n1nnc(C(=O)N/N=C/c2ccc(Cl)cc2)c1-c1ccc2c(c1)OCO2`, 92.4% (active); under `S=C(NCCc1ccccc1)N1CCn2cccc2C1c1ccncc1` (stereo not given), 12.7% (active).
Take `O=C(NCCc1ccccc1)/C(=C\c1ccc([N+](=O)[O-])cc1)NC(=O)c1ccccc1`: the activation was 2.11% (inactive).
As to `CC(=O)Oc1ccc(Cn2c(C)c(C(=O)NCc3ccc(C#N)cc3)sc2=O)cc1`, the activation is 66.2% (active).
For `Cc1ccc(O)c(NC(=S)NC(=O)COc2ccc(Br)cc2)c1`, the activation is 101% (active).
As to `Cn1c(=O)c(=O)n(C)c2cc(S(=O)(=O)NCCc3ccccc3)ccc21`, the activation was 0.95% (inactive).
As to `COc1ccc2c(c1)OC(O)(C(F)(F)C(F)F)CC2=O` (stereo not given), the activation is 27.7% (active).
As to `CCCC1CCC(=NNC(=S)NCCc2ccccc2)CC1` (stereo not given), the activation was 14.1% (active).
Under `O=C(Nc1ccccc1)Nc1nnc(COc2ccccc2F)s1` stands 8.56% (inactive).
Under `COc1ccc(C(=O)NNC(=S)NC(=O)c2ccccc2)cc1` stands 94.4% (active).
Next, `CCCCC(=O)NNC(=S)NC(=O)C(c1ccccc1)c1ccccc1`: 119% (active).
Consider `NC(Cc1ccccc1)c1csc(Nc2cc(Oc3ccccc3)ncn2)n1` (stereo not given), for which the activation was 39% (active).
Turning to `CC(Oc1ccc(Cl)cc1)C(=O)OCC(=O)Nc1ncc(Cl)cc1Cl` (stereo not given), the activation was 14.9% (active).
Consider `O=C1CCCN2N=C(SCC(=O)Nc3ccc(Br)cc3)SC2=N1`, for which the activation was 8.82% (inactive).
Next, `COc1ccc(C(=O)NC(=S)NNC(=O)CCc2ccccc2)cc1`: 87.2% (active).
Take `O=C(NNC(=S)NC(=O)c1cn(-c2ccccc2)nc1-c1ccccc1)c1ccncc1`: the activation is 79.1% (active).
As to `O=C(/C=C/[C@H]1O[C@@H](n2cnc3c(NC(=O)c4ccccc4)ncnc32)[C@H](O)[C@@H]1O)NCc1ccccc1`, the activation was 0.21% (inactive).
For the molecule `COc1ccc(C(=O)CN2C(=O)NC(C)(c3ccc(C)cc3)C2=O)cc1OC` (stereo not given), the activation was 20.1% (active).
Next, `COc1ccc(C(=O)NC(=S)NNC(=O)c2c(-c3ccccc3)noc2C)cc1`: 68.8% (active); `O=C(Nc1ccc(Cl)cc1)N1CCc2[nH]c3ccccc3c2C1`: 1.95% (inactive).
Under `COc1ccc(OC)c(NC(=S)N2CCc3ccccc3C2)c1` stands 0.03% (inactive); under `c1ccc(CCN2CN=C(Nc3nc4ccccc4o3)NC2)cc1`, 0.14% (inactive); under `COCCCn1c(Cc2csc(Nc3cccc(Cl)c3)n2)nnc1SCC(=O)OC1CCCCC1`, 3.91% (inactive).
`CCCn1c(O)c(CN2CCCC(C)C2)c(C)c(C#N)c1=O` (stereo not given): the activation was 4.14% (inactive).
For `Cc1ccccc1NC(=S)NC(=O)Cc1ccc(Cl)cc1`, the activation was 41.1% (active).
Next, `CCC(c1nnnn1Cc1ccco1)N(CCc1ccccc1)Cc1cc2cccc(C)c2[nH]c1=O` (stereo not given): 8.41% (inactive); `O=C(Nc1ccncc1)Nc1ccc(F)cc1`: 4.69% (inactive).
Turning to `Nc1cccc2c1C(=O)N(Cc1nnc(-c3ccccc3Br)o1)C2=O`, the activation is 60.4% (active).
Turning to `CCC(c1nnnn1Cc1ccco1)N(CCc1ccccc1)Cc1cc2ccc(OC)cc2[nH]c1=O` (stereo not given), the activation was 4.24% (inactive).
Next, `CN(C)CCCN(C(=O)c1ccc(S(=O)(=O)N2CCCCCC2)cc1)c1nc2ccc(Br)cc2s1`: 36.2% (active).
Next, `O=C(CSc1nc(-c2ccco2)cc(C(F)(F)F)n1)NCc1cccs1`: 0.35% (inactive).
As for `Cc1ccn2c(=O)c(C(=O)NCCC3=CCCCC3)c(O)nc2c1`, the activation was 4.2% (inactive).
Next, `Cc1ccc(Sc2cc(N3CCOCC3)nc(-c3ccccc3)n2)cc1`: 4.27% (inactive).
As for `c1ccc(-c2csc(N3CCc4ccccc4C3)n2)cc1`, the activation is 0.58% (inactive).
Next, `c1ccc2c(c1)OCC(CNc1ncnc3nc[nH]c13)O2` (stereo not given): 170% (active).
